In ChEMBL document CHEMBL4513216, “Probing the Open Global Health Chemical Diversity Library for Multistage-Active Starting Points for Next-Generation Antimalarials” (ACS Infect Dis, 2020):

Test: Toxicity liver stage against HepG2, at 10uM
Format: cell-based
Parameters: test concentration 10 uM, cell line HepG2-A16-CD81EGFP
Details: human, HepG2-A16-CD81EGFP cells; read-out: INHIBITION
Method in brief: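 Uninfected HepG2-A16-CD81EGFP cells, 3 × 10^3 per well, 1536-well, plated on prespotted compound at 10 μM final, parasite-free screening media added to match infected plates; puromycin 10 μM positive, DMSO 0.5% negative; run in parallel with 48 h PbLuc assay at 37 °C, 5% CO2; viability by CellTiter-Glo luminescence, normalized to controls.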

Point of comparison: CCc1cn[nH]c1C1CCCN(C(=O)c2cnc(NC(C)C)nc2)C1 (stereo not drawn), cytotoxicity at 10 µM -13.2%. Against it:
- O=C1CC(c2ccc(C(F)(F)F)cc2)c2c(n3ccsc3nc2=O)N1 (stereo not drawn) — higher, -1.4%
- CC(=O)c1cccc(NC(=O)Cn2cc(-c3ccccc3)ncc2=O)c1 — higher, -2.45%
- c1ccc(OCCCNCc2cccs2)nc1 — higher, -0.336%
- CC(=O)N1CCN(c2cnccn2)CC(CO)C1 (stereo not drawn) — higher, 3.03%
- CCC(C)NC(=O)CCNC(=O)c1c[nH]cc1-c1cccc(OC)c1 (stereo not drawn) — higher, 6.98%
- O=C(c1cc2c([nH]c1=O)CCC2)N1CCCCCC1c1ccncc1 (stereo not drawn) — higher, -9.31%
- CC(C)(C)c1n[nH]c(C2CN(C(=O)CCCn3cccn3)CCO2)n1 (stereo not drawn) — higher, -0.839%
- CC(C)C[C@H](NC(=O)CNC(=O)OC(C)(C)C)C(=O)OC(C)(C)C — higher, 11.9%
- CC(NC(=O)C1CCN(S(N)(=O)=O)CC1)c1cccc(OC(F)F)c1 (stereo not drawn) — higher, -8.5%
- CS(=O)(=O)CCC(=O)NC(Cc1ccccc1)C1CC1 (stereo not drawn) — higher, 11.4%
- CN(CCc1ccc2c(c1)CCO2)CC1CCS(=O)(=O)C1 (stereo not drawn) — higher, 7.33%
- Cc1cc(C(=O)N2CCn3cc(CN4CCCCC4)nc3C2)no1 — lower, -77.3%
- Cc1nnc([C@@H]2CC[C@@H]3[C@@H](CCN3S(C)(=O)=O)O2)o1 — lower, -79.1%
- CCN1C(=O)CO[C@@H]2CN(C(=O)C3CCOCC3)C[C@H]21 — lower, -78.2%
- Cc1cc(C(=O)N2CCC[C@]3(C[C@H](OCC4CC4)CO3)C2)no1 — lower, -78.8%
- CC(=O)N1CCC2(CCN(C(=O)c3ccc(F)c(C(F)(F)F)c3)C2)C1 (stereo not drawn) — lower, -76.1%
- CC(=O)NCC(=O)N1CCC2(CC1)CN(c1cccnc1)C(=O)CO2 — higher, 3.76%
- O=C(C1CCOC1)N1C[C@H]2CN(Cc3nccs3)C[C@H]2C1 (stereo partly drawn) — higher, 5.04%
- COc1ccc(OC)c(C(C(=O)O)N2CCSCC2)c1 (stereo not drawn) — higher, -1.02%
- CC(C)N(C)C(=O)c1coc(CN2CCN(c3ccccc3F)CC2)n1 — higher, 7.31%
- CC(C)c1nc(CN(C)Cc2ccc(O)c(Cl)c2)cs1 — higher, -7.27%
- CC1(CCC(=O)N2CCC(n3cc(C4(O)CCCC4)nn3)CC2)CC1 — higher, -7.69%
- CC(C)c1cc(C2CCN(C(=O)Cn3cncn3)CC2)[nH]n1 — higher, 3.65%
- Cc1cccc2cc(C(=O)N3CCSCC3)n(C)c12 — higher, 6.25%
- CN1CCN(Cc2ccc(Cl)cc2)CC1C(=O)O (stereo not drawn) — higher, -2.31%
- COCc1noc(CN2C[C@H](C3CC3)[C@@H](N(C)C)C2)n1 — higher, 1.31%
- CCCS(=O)(=O)N1CCC2(CC1)CC(=O)N(Cc1cc(F)cc(F)c1)C2 — higher, 8.78%
- CCn1cc(CN(C)Cc2cnn(-c3ccc(F)cc3)c2)cn1 — higher, -5.44%
- Cc1nc(CNC(=O)c2cc(COc3ccccc3F)[nH]n2)n[nH]1 — higher, -7.42%
- Cc1cc(=O)[nH]c(=O)n1-c1cccc(Cl)c1Cl — higher, -3.57%
- CN(CCCOc1ccccc1Cl)C(=O)CN1CCNC1=O — higher, -0.2%
- CCNc1cc2c(nn1)CCN(C(=O)c1cccnc1N(C)C)C2 — lower, -13.4%
- NC(=O)c1cc(C2CCCN(CCOCC(F)(F)F)C2)n[nH]1 (stereo not drawn) — higher, -11.8%
- CC(C)(C)c1n[nH]c(C2CN(C(=O)c3ccsc3)CCO2)n1 (stereo not drawn) — higher, -12.3%
- c1cnn(C2CN(Cc3nc(-c4ccsc4)no3)C2)c1 — higher, -12.2%
- O=C(NCc1ccco1)[C@@H]1CCO[C@@H]2CCN(c3ncccn3)C[C@H]21 — lower, -77.6%
- CCOCC1CN(C(=O)c2cscn2)Cc2cn(C)nc21 (stereo not drawn) — lower, -76.6%
- O=C1NC2(CCN(c3ncccn3)CC2)CC1c1cccnc1 (stereo not drawn) — lower, -71.4%
- COCCNC(=O)[C@@]12CCO[C@@H]1CCN(Cc1cc(C)on1)C2 — lower, -69.8%
- O=C(c1cccc(F)c1)N1CCN2C[C@H](OCc3cccnc3)C[C@H]2C1 — higher, 4.4%
- CCc1nccn1CC(=O)N1C[C@@H]2CC[C@H]1CN(S(=O)(=O)N(C)C)C2 — higher, -6.38%
- O=C(CSCC1CC1)N1C[C@H]2CC[C@@H](C1)N(Cc1ccccn1)C2=O — higher, 5%
